Source: ChEMBL document CHEMBL3259662 (ACS Med Chem Lett, 2014)
Values after ≈ are worked out from the molar mass of the structure shown. Active and inactive are the calls of the source. The calls are words filed in the database; no cut-off is given here.

Key:
[1] = Selectivity index, ratio of cytotoxicity for human BT549 cells to IC50 for Cryptococcus neoformans ATCC 90113; assay type: toxicity, cell-based, BT-549; conditions: read-out: Selectivity Index
Candida albicans = test: Antifungal activity against Candida albicans by CLSI method; assay type: functional, organism-based
Pichia kudriavzevii = test: Antifungal activity against Candida krusei by CLSI method; assay type: functional, organism-based
[2] = Selectivity index, ratio of cytotoxicity for African green monkey Vero cells to IC50 for Cryptococcus neoformans ATCC 90113; assay type: toxicity, cell-based; conditions: read-out: Selectivity Index
[3] = Selectivity index, ratio of cytotoxicity for human SK-MEL cells to IC50 for Cryptococcus neoformans ATCC 90113; assay type: toxicity, cell-based; conditions: read-out: Selectivity Index
BT-549 = test: Cytotoxicity against human BT549 cells assessed as cell viability after 48 hrs by neutral red uptake assay; assay type: cell-based; conditions: bt-549, 48 h
In short: (§1)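 Neutral red uptake assay in human cancer lines SK-MEL, KB, BT-549 and SK-OV-3 and in noncancerous mammalian kidney cells VERO and LLC-PK1. The highest tested concentration was 10 μg/mL.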

Escherichia coli = test: Antibacterial activity against Escherichia coli ATCC 35218 after 16 to 20 hrs by CLSI method; assay type: functional, organism-based
[4] = Binding affinity to EYPC/EYPG assessed as disruption of SUVs integrity by transmission electron microscopy
In short: (§2)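 Small unilamellar vesicles were made by a literature method, either EYPC/EYPG or EYPC/cholesterol, and incubated with or without peptide. Samples were deposited on carbon-coated copper grids, negatively stained with 2% (w/v) phosphotungstic acid and imaged by TEM to judge vesicle integrity and morphology.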

Nakaseomyces glabratus = test: Antifungal activity against Candida glabrata by CLSI method; assay type: functional, organism-based
SK-OV-3 = test: Cytotoxicity against human SKOV3 cells assessed as cell viability after 48 hrs by neutral red uptake assay; assay type: cell-based; conditions: sk-ov-3, 48 h; in short: as §1
Vero = test: Cytotoxicity against African green monkey Vero cells assessed as cell viability after 48 hrs by neutral red uptake assay; assay type: cell-based; conditions: chlorocebus sabaeus; in short: as §1
Lipid bilayer = test: Binding affinity to small unilamellar vesicles assessed as destruction of membrane by transmission electron microscopy; in short: as §2
SK-MEL = test: Cytotoxicity against human SK-MEL cells assessed as cell viability after 48 hrs by neutral red uptake assay; assay type: cell-based; in short: as §1
Cryptococcus neoformans [5] = test: Ratio of amphotericin B MFC to compound MFC for Cryptococcus neoformans ATCC 90113 after 70 to 74 hrs by CLSI method; assay type: functional
[6] = Selectivity index, ratio of cytotoxicity for human SKOV3 cells to IC50 for Cryptococcus neoformans ATCC 90113; assay type: toxicity, cell-based, SK-OV-3; conditions: read-out: Selectivity Index
[7] = Binding affinity to EYPC/cholesterol by transmission electron microscopy; in short: as §2
Cryptococcus neoformans [8] = test: Antifungal activity against Cryptococcus neoformans ATCC 90113 after 70 to 74 hrs by CLSI method; assay type: functional, organism-based; conditions: for IC50 / MIC: Cryptococcus neoformans, ATCC 90113
In short: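 Growth inhibition of C. neoformans per the CLSI protocol. […] MIC is the lowest test concentration with no detectable growth. MFC is the lowest concentration killing 100% of the organism.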

[9] = Selectivity index, ratio of cytotoxicity for human KB cells to IC50 for Cryptococcus neoformans ATCC 90113; assay type: toxicity, cell-based; conditions: read-out: Selectivity Index
KB = test: Cytotoxicity against human KB cells assessed as cell viability after 48 hrs by neutral red uptake assay; assay type: cell-based; in short: as §1
LLC-PK1 = test: Cytotoxicity against pig LLC-PK1 cells assessed as cell viability after 48 hrs by neutral red uptake assay; assay type: cell-based, Sus scrofa; conditions: llc-pk1, 48 h; in short: as §1
[10] = Selectivity index, ratio of cytotoxicity for pig LLC-PK1 cells to IC50 for Cryptococcus neoformans ATCC 90113; assay type: toxicity, cell-based; conditions: read-out: Selectivity Index
Aspergillus fumigatus = test: Antifungal activity against Aspergillus fumigatus by CLSI method; assay type: functional, organism-based
Staphylococcus aureus [11] = test: Antibacterial activity against methicillin-resistant Staphylococcus aureus ATCC 33591 after 16 to 20 hrs by CLSI method; assay type: functional, organism-based
[12] = Retention time of the compound by reverse phase HPLC analysis; assay type: physicochemical
In short: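 Reverse-phase HPLC on a C-18 column (25 cm × 4.6 mm, 5 μM) at 1 mL/min over 40 min. The gradient ran 85−5% with A = 0.1% TFA in H2O and B = 0.1% TFA in CH3CN. Detection was at 220 nm.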

Staphylococcus aureus [13] = test: Antibacterial activity against Staphylococcus aureus ATCC 29213 by CLSI method; assay type: functional, organism-based

Compound	selectivity ratio [1]	Activity (Candida albicans)	Activity (Pichia kudriavzevii)	selectivity ratio [2]	selectivity ratio [3]	Activity (BT-549) [µg/mL]	Activity (Escherichia coli)	Activity (Nakaseomyces glabratus)	Activity (SK-OV-3) [µg/mL]	Activity (Vero) [µg/mL]	Activity (SK-MEL) [µg/mL]	Ratio (Cryptococcus neoformans [5])	selectivity ratio [6]	MFC100 (Cryptococcus neoformans [8]) [µg/mL]	IC50 (Cryptococcus neoformans [8]) [µg/mL]	MIC (Cryptococcus neoformans [8]) [µg/mL]	selectivity ratio [9]	Activity (KB) [µg/mL]	Activity (LLC-PK1) [µg/mL]	selectivity ratio [10]	further results
CC(C)(C)c1ccc(-c2nc(C[C@H](NC(=O)[C@@H](N)CCCNC(=N)N)C(=O)N[C@@H](CCCNC(=N)N)C(=O)NCc3ccccc3)c[nH]2)cc1	> 143	inactive	inactive	> 143	> 143	> 10	inactive	inactive	> 10	> 10	> 10	8	> 143	0.16 (≈ 0.232 µM)	0.07 (≈ 0.102 µM)	0.16 (≈ 0.232 µM)	> 143	> 10	> 10	> 143	Activity [4]: Active; Activity (Lipid bilayer): Active; Activity [7]: inactive; Activity (Aspergillus fumigatus): inactive
CC(C)(C)OC(=O)N[C@@H](CCCNC(=N)N)C(=O)N[C@@H](Cc1c[nH]c(-c2ccc(-c3ccccc3)cc2)n1)C(=O)N[C@@H](CCCNC(=N)N)C(=O)NCc1ccccc1	> 50	inactive	inactive	> 50	> 50	> 10	inactive	inactive	> 10	> 10	> 10	4	> 50	0.31 (≈ 0.383 µM)	0.2 (≈ 0.247 µM)	0.31 (≈ 0.383 µM)	> 50	> 10	> 10	> 50	MBC100 (Staphylococcus aureus [11]): 20 µg/mL (≈ 24.7 µM); MIC (Staphylococcus aureus [11]; Staphylococcus aureus, ATCC 33591): 20 µg/mL (≈ 24.7 µM); IC50 (Staphylococcus aureus [11]; Staphylococcus aureus, ATCC 33591, read-out: IC50): 10.8 µg/mL (≈ 13.3 µM); Retention_time [12]: 24.04 min; Activity (Aspergillus fumigatus): inactive; IC50 (Staphylococcus aureus [13]): 6.88 µg/mL (≈ 8.5 µM); MBC100 (Staphylococcus aureus [13]): inactive; MIC (Staphylococcus aureus [13]): 20 µg/mL (≈ 24.7 µM)
